# According to ChEMBL document CHEMBL1221271, “6-Alkylquinolone-3-carboxylic acid tethered to macrolides synthesis and antimicrobial profile” (2010):
# How the values were obtained:
# Type in all cases: functional
# Streptococcus pneumoniae [1] = assay: Antimicrobial activity against Streptococcus pneumoniae 134 GR-M by broth microdilution method
# Outline: (§1)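 Standard broth microdilution assay. Read-out is the minimum inhibitory concentration, reported in mg/L.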
# Staphylococcus aureus [2] = assay: Antimicrobial activity against efflux-mediated macrolide-resistant Staphylococcus aureus PK1 by broth microdilution method
# Outline: (§2)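 MIC determined by the standard broth microdilution method; values reported in mg/L. Reference macrolide antibiotics were tested alongside as comparators.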
# Streptococcus pneumoniae [3] = assay: Antimicrobial activity against Streptococcus pneumoniae 58 spain by broth microdilution method; outline: as §1
# Streptococcus pyogenes [4] = assay: Antimicrobial activity against macrolide-resistant Streptococcus pyogenes Finland 2 by broth microdilution method; outline: as §2
# Streptococcus pyogenes [5] = assay: Antimicrobial activity against Streptococcus pyogenes Finland 2 by broth microdilution method; outline: as §2
# Haemophilus influenzae = assay: Antimicrobial activity against Haemophilus influenzae ATCC 49247 by broth microdilution method; outline: as §1
# Staphylococcus aureus [6] = assay: Antimicrobial activity against Staphylococcus aureus ATCC 13709 by broth microdilution method; outline: as §2
# Staphylococcus aureus [7] = assay: Antimicrobial activity against macrolide, licosamide streptogramin-resistant Staphylococcus aureus 90265/97 by broth microdilution method; outline: as §2
# Streptococcus pneumoniae [8] = assay: Antimicrobial activity against Streptococcus pneumoniae SP030 by broth microdilution method; outline: as §1
# Streptococcus pyogenes [9] = assay: Antimicrobial activity against Streptococcus pyogenes 3565 by broth microdilution method; outline: as §1
# Streptococcus pyogenes [10] = assay: Antimicrobial activity against Streptococcus pyogenes 166 GR-Micro by broth microdilution method; outline: as §1
Structure (SMILES),MIC (Streptococcus pneumoniae [1]),MIC (Staphylococcus aureus [2]),MIC (Streptococcus pneumoniae [3]),MIC (Streptococcus pyogenes [4]),MIC (Streptococcus pyogenes [5]),MIC (Haemophilus influenzae),MIC (Staphylococcus aureus [6]),MIC (Staphylococcus aureus [7]),MIC (Streptococcus pneumoniae [8]),MIC (Streptococcus pyogenes [9]),MIC (Streptococcus pyogenes [10])
CCOC(=O)CCCCCOCC#Cc1ccc2c(c1)c(=O)c(C(=O)OCC)cn2CC,64 µg/mL,> 64 µg/mL,64 µg/mL,> 64 µg/mL,> 64 µg/mL,> 64 µg/mL,> 64 µg/mL,> 64 µg/mL,16 µg/mL,8 µg/mL,> 64 µg/mL
CCn1cc(C(=O)O)c(=O)c2cc(C#CCOCCCCCC(=O)O)ccc21,> 64 µg/mL,> 64 µg/mL,> 64 µg/mL,,> 64 µg/mL,> 64 µg/mL,> 64 µg/mL,> 64 µg/mL,> 64 µg/mL,> 64 µg/mL,> 64 µg/mL
CCOC(=O)CCCCOCC#Cc1ccc2c(c1)c(=O)c(C(=O)OCC)cn2CC,> 64 µg/mL,> 64 µg/mL,> 64 µg/mL,,> 64 µg/mL,> 64 µg/mL,> 64 µg/mL,> 64 µg/mL,> 64 µg/mL,> 64 µg/mL,> 64 µg/mL
CCn1cc(C(=O)O)c(=O)c2cc(C#CCOCCCCC(=O)O)ccc21,> 64 µg/mL,> 64 µg/mL,2 µg/mL,16 µg/mL,16 µg/mL,> 64 µg/mL,> 64 µg/mL,> 64 µg/mL,1 µg/mL,1 µg/mL,> 64 µg/mL
CC[C@H]1OC(=O)[C@H](C)[C@@H](O[C@H]2C[C@@](C)(OC)[C@@H](OC(=O)CCCCCOCCCc3ccc4c(c3)c(=O)c(C(=O)O)cn4CC)[C@H](C)O2)[C@H](C)[C@@H](O[C@@H]2O[C@H](C)C[C@H](N(C)C)[C@H]2O)[C@](C)(O)C[C@@H](C)CN(C)[C@H](C)[C@@H](O)[C@]1(C)O,< 0.125 µg/mL,0.25 µg/mL,< 0.125 µg/mL,,< 0.125 µg/mL,0.5 µg/mL,0.25 µg/mL,0.25 µg/mL,< 0.125 µg/mL,< 0.125 µg/mL,< 0.125 µg/mL
CC[C@H]1OC(=O)[C@H](C)[C@@H](O[C@H]2C[C@@](C)(OC)[C@@H](OC(=O)CCCCCOCCCc3ccc4c(c3)c(=O)c(C(=O)O)cn4CC)[C@H](C)O2)[C@H](C)[C@@H](O[C@@H]2O[C@H](C)C[C@H](N(C)C)[C@H]2O)[C@](C)(O)C[C@@H](C)CN(C)[C@H](C)[C@@H](OC)[C@]1(C)O,0.5 µg/mL,1 µg/mL,< 0.125 µg/mL,,< 0.125 µg/mL,1 µg/mL,1 µg/mL,2 µg/mL,< 0.125 µg/mL,< 0.125 µg/mL,0.5 µg/mL
CC[C@H]1OC(=O)[C@H](C)[C@@H](O[C@H]2C[C@@](C)(OC)[C@@H](OC(=O)CCCCOCC#Cc3ccc4c(c3)c(=O)c(C(=O)O)cn4CC)[C@H](C)O2)[C@H](C)[C@@H](O[C@@H]2O[C@H](C)C[C@H](N(C)C)[C@H]2O)[C@](C)(O)C[C@@H](C)CN(C)[C@H](C)[C@@H](O)[C@]1(C)O,0.5 µg/mL,0.5 µg/mL,< 0.125 µg/mL,,< 0.125 µg/mL,1 µg/mL,0.5 µg/mL,4 µg/mL,< 0.125 µg/mL,< 0.125 µg/mL,1 µg/mL
CC[C@H]1OC(=O)[C@H](C)[C@@H](O[C@H]2C[C@@](C)(OC)[C@@H](OC(=O)CCCCOCCCc3ccc4c(c3)c(=O)c(C(=O)O)cn4CC)[C@H](C)O2)[C@H](C)[C@@H](O[C@@H]2O[C@H](C)C[C@H](N(C)C)[C@H]2O)[C@](C)(O)C[C@@H](C)CN(C)[C@H](C)[C@@H](O)[C@]1(C)O,0.25 µg/mL,0.5 µg/mL,< 0.125 µg/mL,,< 0.125 µg/mL,2 µg/mL,0.5 µg/mL,4 µg/mL,< 0.125 µg/mL,< 0.125 µg/mL,0.25 µg/mL
CC[C@H]1OC(=O)[C@H](C)[C@@H](O[C@H]2C[C@@](C)(OC)[C@@H](OC(=O)CCCCCOCC#Cc3ccc4c(c3)c(=O)c(C(=O)O)cn4CC)[C@H](C)O2)[C@H](C)[C@@H](O[C@@H]2O[C@H](C)C[C@H](N(C)C)[C@H]2O)[C@](C)(OC)C[C@@H](C)C(=O)[C@H](C)[C@@H](O)[C@]1(C)O,4 µg/mL,2 µg/mL,< 0.125 µg/mL,,< 0.125 µg/mL,16 µg/mL,2 µg/mL,8 µg/mL,< 0.125 µg/mL,< 0.125 µg/mL,2 µg/mL
CC[C@H]1OC(=O)[C@H](C)[C@@H](O[C@H]2C[C@@](C)(OC)[C@@H](OC(=O)CCCCCOCCCc3ccc4c(c3)c(=O)c(C(=O)O)cn4CC)[C@H](C)O2)[C@H](C)[C@@H](O[C@@H]2O[C@H](C)C[C@H](N(C)C)[C@H]2O)[C@](C)(OC)C[C@@H](C)C(=O)[C@H](C)[C@@H](O)[C@]1(C)O,1 µg/mL,2 µg/mL,< 0.125 µg/mL,,< 0.125 µg/mL,8 µg/mL,2 µg/mL,4 µg/mL,< 0.125 µg/mL,< 0.125 µg/mL,< 0.125 µg/mL
CC[C@H]1OC(=O)[C@H](C)[C@@H](O[C@H]2C[C@@](C)(OC)[C@@H](O)[C@H](C)O2)[C@H](C)[C@@H](O[C@@H]2O[C@H](C)C[C@H](N(C)C)[C@H]2O)[C@](C)(O)C[C@@H](C)CN(C)[C@H](C)[C@@H](O)[C@]1(C)O [AZITHROMYCIN],> 64 µg/mL,> 64 µg/mL,> 64 µg/mL,16 µg/mL,16 µg/mL,1 µg/mL,0.5 µg/mL,> 64 µg/mL,< 0.125 µg/mL,< 0.125 µg/mL,> 64 µg/mL
CC[C@H]1OC(=O)[C@H](C)[C@@H](O[C@H]2C[C@@](C)(OC)[C@@H](O)[C@H](C)O2)[C@H](C)[C@@H](O[C@@H]2O[C@H](C)C[C@H](N(C)C)[C@H]2O)[C@](C)(OC)C[C@@H](C)C(=O)[C@H](C)[C@@H](O)[C@]1(C)O [CLARITHROMYCIN],> 64 µg/mL,32 µg/mL,> 64 µg/mL,4 µg/mL,4 µg/mL,8 µg/mL,≤ 0.125 µg/mL,> 64 µg/mL,≤ 0.125 µg/mL,≤ 0.125 µg/mL,> 64 µg/mL
CC[C@H]1OC(=O)[C@H](C)C(=O)[C@H](C)[C@@H](O[C@@H]2O[C@H](C)C[C@H](N(C)C)[C@H]2O)[C@](C)(OC)C[C@@H](C)C(=O)[C@H](C)[C@H]2N(CCCCn3cnc(-c4cccnc4)c3)C(=O)O[C@]12C [TELITHROMYCIN],0.25 µg/mL,0.125 µg/mL,0.25 µg/mL,0.5 µg/mL,0.5 µg/mL,1 µg/mL,0.25 µg/mL,< 0.125 µg/mL,< 0.125 µg/mL,< 0.125 µg/mL,16 µg/mL
